Experimental data: ChEMBL document CHEMBL3407499, “Synthesis, QSAR and anticandidal evaluation of 1,2,3-triazoles derived from naturally bioactive scaffolds” (Eur J Med Chem, 2015)
Converted amounts (≈) assume the structure as drawn.

How the values were obtained:
Candida albicans [1] = assay: microbe, parasite or virus in culture; assay type: functional, organism-based; settings: ATCC 90028, 24 h
Candida albicans [2] = assay: microbe, parasite or virus in culture; assay type: functional; settings: ATCC 90028, 48 h
Nakaseomyces glabratus [3] = assay: microbe, parasite or virus in culture; assay type: functional, organism-based; settings: ATCC 90030, 24 h
Nakaseomyces glabratus [4] = assay: microbe, parasite or virus in culture; assay type: functional; settings: ATCC 90030, 48 h
Candida tropicalis [5] = assay: Anticandidal activity against Candida tropicalis ATCC 750 incubated at 37 degC for 24 hrs by broth dilution method; assay type: functional, organism-based; settings: ATCC 750, 24 h
Candida tropicalis [6] = assay: Fungicidal activity against Candida tropicalis ATCC 750 incubated at 37 degC for 48 hrs by broth dilution method; assay type: functional; settings: ATCC 750, 48 h
[7] = Toxicity in human RBC assessed as induction of hemolysis at 500 ug/ml incubated for 1 hr by spectrophotometry; assay type: cell-based, Erythrocyte; settings: red blood cells (RBC), read-out: Activity
Summary of the method: (§1)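 Human erythrocyte suspension in PBS, 100 µL added in triplicate to 100 µL compound dilution series in the same buffer, 1 h at 37 °C. Tubes centrifuged 10 min at 2000 rpm and 20 °C, and supernatant A450 measured. Percent hemolysis taken relative to buffer (0%) and 1% Triton X-100 (100%).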

[8] = Toxicity in human RBC assessed as induction of hemolysis at anticandidal IC50 level incubated for 1 hr by spectrophotometry; assay type: cell-based, Erythrocyte; settings: red blood cells (RBC), read-out: Activity
Summary of the method: as §1

Vero [9] = assay: Cytotoxicity against African green monkey Vero cells assessed as reduction in cell viability up to 10 ug/ml after 48 hrs by neutral red assay; assay type: cell-based; settings: chlorocebus sabaeus
Vero [10] = assay: Cytotoxicity against African green monkey Vero cells assessed as reduction in cell viability after 48 hrs by neutral red assay; assay type: cell-based; settings: chlorocebus sabaeus
Summary of the method: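 Vero (monkey kidney fibroblast) cells seeded at 25,000 cells/well, grown 24 h, then exposed to a range of compound concentrations for 48 h. Viable cells quantified by Neutral Red uptake. IC50 read from dose-response curves. Doxorubicin served as positive cytotoxic control.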

Candida albicans [11] = assay: Anticandidal activity against Candida albicans ATCC 90028 incubated at 37 degC for 24 hrs in presence of fluconazole by broth micro dilution method; assay type: functional; settings: ATCC 90028, 24 h
Nakaseomyces glabratus [12] = assay: Anticandidal activity against Candida glabrata ATCC 90030 incubated at 37 degC for 24 hrs in presence of fluconazole by broth micro dilution method; assay type: functional; settings: ATCC 90030, 24 h
Candida tropicalis [13] = assay: Anticandidal activity against Candida tropicalis ATCC 750 incubated at 37 degC for 24 hrs in presence of fluconazole by broth micro dilution method; assay type: functional; settings: ATCC 750, 24 h
Candida albicans [14] = assay: Anticandidal activity against Candida albicans ATCC 90028 assessed as fractional inhibitory concentration incubated at 37 degC for 24 hrs in presence of fluconazole by broth micro dilution method; assay type: functional
Nakaseomyces glabratus [15] = assay: Anticandidal activity against Candida glabrata ATCC 90030 assessed as fractional inhibitory concentration incubated at 37 degC for 24 hrs in presence of fluconazole by broth micro dilution method; assay type: functional
Candida tropicalis [16] = assay: Anticandidal activity against Candida tropicalis ATCC 750 assessed as fractional inhibitory concentration incubated at 37 degC for 24 hrs in presence of fluconazole by broth micro dilution method; assay type: functional
Nakaseomyces glabratus [17] = assay: Anticandidal activity against Candida glabrata ATCC 90030 incubated at 37 degC for 24 hrs in presence of 8-((1-Benzyl-1H-1,2,3-triazol-4-yl)methoxy)quinoline by broth micro dilution method; assay type: functional; settings: ATCC 90030, 24 h
Candida tropicalis [18] = assay: Anticandidal activity against Candida tropicalis ATCC 750 incubated at 37 degC for 24 hrs in presence of 8-((1-Benzyl-1H-1,2,3-triazol-4-yl)methoxy)quinoline by broth micro dilution method; assay type: functional; settings: ATCC 750, 24 h

| Compound | IC50 (Candida albicans [1]) | MFC (Candida albicans [2]) | IC50 (Nakaseomyces glabratus [3]) | MFC (Nakaseomyces glabratus [4]) | IC50 (Candida tropicalis [5]) | MFC (Candida tropicalis [6]) | Activity (Vero [9]) | further results |
| --- | --- | --- | --- | --- | --- | --- | --- | --- |
| Oc1cccc2cccnc12 [OXYQUINOLINE] | 18.5 µg/mL (≈ 127 µM) | 500 µg/mL (≈ 3440 µM) | 13.8 µg/mL (≈ 95.1 µM) | 500 µg/mL (≈ 3440 µM) | 22.9 µg/mL (≈ 158 µM) | 500 µg/mL (≈ 3440 µM) |  | MIC (Candida tropicalis [5]): 15.6 µg/mL (≈ 108 µM); hemolysis at 1 h, 500 ug/ml [7]: 15%; hemolysis at 1 h [8]: < 5% |
| C=CCc1ccc(OCc2cn(Cc3ccccc3)nn2)c(OC)c1 | 1090 µg/mL (≈ 3260 µM) | > 1000 µg/mL | 847 µg/mL (≈ 2530 µM) | > 1000 µg/mL | 734 µg/mL (≈ 2190 µM) |  | Non-toxic |  |
| COc1cccc2c1C(=O)c1c(O)c3c(c(O)c1C2=O)C[C@@](O)(C(=O)CO)C[C@@H]3O[C@H]1C[C@H](N)[C@H](O)[C@H](C)O1 [DOXORUBICIN] |  |  |  |  |  |  |  | IC50 (Vero [10]): > 5 µg/mL |
| COc1cc(/C=C/C(=O)O)ccc1O [FERULATE] | 210 µg/mL (≈ 1080 µM) | > 1000 µg/mL | 617 µg/mL (≈ 3180 µM) | > 1000 µg/mL | 67.6 µg/mL (≈ 348 µM) | > 1000 µg/mL |  |  |
| COc1ccccc1OCc1cn(Cc2ccccc2)nn1 | 515 µg/mL (≈ 1740 µM) |  | 370 µg/mL (≈ 1250 µM) | > 1000 µg/mL | 165 µg/mL (≈ 559 µM) |  | Non-toxic |  |
| CC(C)c1ccc(CO)cc1 | 81.5 µg/mL (≈ 542 µM) | 1000 µg/mL (≈ 6660 µM) | 7.09 µg/mL (≈ 47.2 µM) | 500 µg/mL (≈ 3330 µM) | 44.8 µg/mL (≈ 298 µM) | 1000 µg/mL (≈ 6660 µM) |  |  |
| c1ccc(Cn2cc(COc3cccc4cccnc34)nn2)cc1 | 0.044 µg/mL (≈ 0.139 µM) | 62.5 µg/mL (≈ 198 µM) | 12 µg/mL (≈ 38 µM) | 125 µg/mL (≈ 395 µM) | 3.6 µg/mL (≈ 11.4 µM) | 62.5 µg/mL (≈ 198 µM) | Non-toxic | MIC (Candida albicans [1]): 15.6 µg/mL (≈ 49.4 µM); MIC (Nakaseomyces glabratus [3]): 31.2 µg/mL (≈ 98.8 µM); MIC (Candida tropicalis [5]): 15.6 µg/mL (≈ 49.4 µM); MIC (Candida albicans [11]): 7.81 µg/mL; MIC (Nakaseomyces glabratus [12]): 7.81 µg/mL; MIC (Candida tropicalis [13]): 7.81 µg/mL; fractional inhibitory concentration index (FICI) (Candida albicans [14]): 0.74; fractional inhibitory concentration index (FICI) (Nakaseomyces glabratus [15]): 0.48; fractional inhibitory concentration index (FICI) (Candida tropicalis [16]): 0.74; hemolysis at 1 h, 500 ug/ml [7]: 4.76%; hemolysis at 1 h [8]: < 5% |
| C=CCc1ccc(O)c(OC)c1 [EUGENOL] | 237 µg/mL (≈ 1440 µM) | > 1000 µg/mL | 216 µg/mL (≈ 1310 µM) | > 1000 µg/mL | 92.7 µg/mL (≈ 564 µM) | > 1000 µg/mL |  |  |
| C/C=C\c1ccc(O)c(OC)c1 [ISOEUGENOL] | 83 µg/mL (≈ 505 µM) | 1000 µg/mL (≈ 6090 µM) | 71.6 µg/mL (≈ 436 µM) | 500 µg/mL (≈ 3040 µM) | 128 µg/mL (≈ 778 µM) | 1000 µg/mL (≈ 6090 µM) |  |  |
| C/C=C/c1ccc(OCc2cn(Cc3ccccc3)nn2)c(OC)c1 | 481 µg/mL (≈ 1430 µM) |  | 293 µg/mL (≈ 873 µM) | > 1000 µg/mL | 154 µg/mL (≈ 459 µM) | > 1000 µg/mL | Non-toxic |  |
| CC(C)c1ccc(O)cc1 | 182 µg/mL (≈ 1330 µM) | 500 µg/mL (≈ 3670 µM) | 153 µg/mL (≈ 1130 µM) | > 1000 µg/mL | 69.5 µg/mL (≈ 510 µM) | > 1000 µg/mL |  |  |
| COc1cc(C=O)ccc1O [VANILLIN] | 321 µg/mL (≈ 2110 µM) | > 1000 µg/mL | 483 µg/mL (≈ 3170 µM) | > 1000 µg/mL | 123 µg/mL (≈ 811 µM) | > 1000 µg/mL |  | hemolysis at 1 h, 500 ug/ml [7]: 5.45%; hemolysis at 1 h [8]: < 5% |
| CC(C)c1ccc(OCc2cn(Cc3ccccc3)nn2)cc1 | 550 µg/mL (≈ 1790 µM) | 1000 µg/mL (≈ 3250 µM) | 1060 µg/mL (≈ 3460 µM) | 1000 µg/mL (≈ 3250 µM) | 493 µg/mL (≈ 1600 µM) | 1000 µg/mL (≈ 3250 µM) | Non-toxic |  |
| COc1ccccc1O [GUAIACOL] | 179 µg/mL (≈ 1440 µM) | > 1000 µg/mL | 336 µg/mL (≈ 2700 µM) | > 1000 µg/mL | 201 µg/mL (≈ 1620 µM) | > 1000 µg/mL |  |  |
| COc1cc(/C=C/C(=O)O)ccc1OCc1cn(Cc2ccccc2)nn1 | 891 µg/mL (≈ 2440 µM) | > 1000 µg/mL | 416 µg/mL (≈ 1140 µM) | > 1000 µg/mL | 105 µg/mL (≈ 288 µM) | > 1000 µg/mL | Non-toxic |  |
| COc1cc(C=O)ccc1OCc1cn(Cc2ccccc2)nn1 | 44.7 µg/mL (≈ 138 µM) | > 500 µg/mL | 216 µg/mL (≈ 667 µM) | 500 µg/mL (≈ 1550 µM) | 92.7 µg/mL (≈ 287 µM) | 500 µg/mL (≈ 1550 µM) | Non-toxic | hemolysis at 1 h, 500 ug/ml [7]: 33.5%; hemolysis at 1 h [8]: < 5% |
| CC(C)c1ccc(COCc2cn(Cc3ccccc3)nn2)cc1 | 324 µg/mL (≈ 1010 µM) | > 1000 µg/mL | 316 µg/mL (≈ 984 µM) | > 1000 µg/mL | 169 µg/mL (≈ 527 µM) | > 1000 µg/mL | Non-toxic |  |
| OC(Cn1cncn1)(Cn1cncn1)c1ccc(F)cc1F [FLUCONAZOLE] | 15.6 µg/mL (≈ 51 µM) |  | 7.81 µg/mL (≈ 25.5 µM) |  | 8.55 µg/mL (≈ 27.9 µM) |  |  | MIC (Nakaseomyces glabratus [3]): 15.6 µg/mL (≈ 51 µM); MIC (Candida tropicalis [5]): 15.6 µg/mL (≈ 51 µM); MIC (Nakaseomyces glabratus [17]): 3.9 µg/mL; MIC (Candida tropicalis [18]): 3.9 µg/mL; hemolysis at 1 h, 500 ug/ml [7]: 68.6% |
